These results are taken from ChEMBL document CHEMBL4196121, “Meridianin D Analogues Display Antibiofilm Activity against MRSA and Increase Colistin Efficacy in Gram-Negative Bacteria” (ACS Med Chem Lett, 2018).

The test system of series [1] is Staphylococcus aureus. The series is described as follows: Antibacterial activity against methicillin-resistant Staphylococcus aureus ATCC 43300 after 16 hrs by broth microdilution assay. The series is classed as functional. Particulars: ATCC 43300, 16 h.
Series [2] concerns Staphylococcus aureus. The experiment in a line: Inhibition of biofilm formation in methicillin-resistant Staphylococcus aureus ATCC 43300 after 24 hrs by crystal violet staining based method. The format is functional, organism-based. Particulars: ATCC 43300, 24 h. In short, it runs like this:
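Read-out is the IC50, taken as the compound concentration that inhibits 50% of MRSA 43300 biofilm formation.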

In a further series the test system is Enterococcus faecium. The experiment in a line: Antibacterial activity against vancomycin-resistant Enterococcus faecium ATCC 51559 after 16 hrs by broth microdilution assay. The series is classed as functional. Particulars: ATCC 51559, 16 h. In general terms: In broth dilution the organism is exposed to a series of concentrations in liquid medium.
Series [3] has as its system Staphylococcus aureus. The series is described as follows: Antibacterial activity against methicillin-resistant Staphylococcus aureus ATCC 1556 after 16 hrs by broth microdilution assay. The series is classed as functional. The note with it: ATCC 1556, 16 h.
For series [4], the system named is Staphylococcus aureus. The experiment in a line: Antibacterial activity against methicillin-resistant Staphylococcus aureus ATCC 6538 after 16 hrs by broth microdilution assay. The series is classed as functional. Particulars: ATCC 6538, 16 h.
The test system of series [5] is Staphylococcus aureus. The series is described as follows: Antibiofilm activity against methicillin-resistant Staphylococcus aureus ATCC 43300 assessed induction of dispersion of preformed biofilm after 24 hrs by crystal violet staining based method. The format is functional, organism-based. The note with it: ATCC 43300, 24 h.
The subject of series [6] is Staphylococcus aureus. The series is described as follows: Antibiofilm activity against methicillin-resistant Staphylococcus aureus ATCC 43300 assessed as dispersion of preformed biofilm at 80 uM after 24 hrs by crystal violet staining based method relative to control. The series is classed as functional.
For series [7], the system named is Staphylococcus aureus. The experiment in a line: Potentiation of vancomycin-induced antibacterial activity against methicillin-resistant Staphylococcus aureus ATCC 43300 assessed as dispersion of preformed biofilm after 24 hrs by crystal violet staining based method. The series is classed as functional, organism-based. The note with it: ATCC 43300, 24 h.
Series [8] concerns Acinetobacter baumannii. The series is described as follows: Potentiation of colistin-induced antimicrobial activity against Acinetobacter baumannii ATCC 17978 assessed as fold reduction in colistin MIC after 16 hrs by broth microdilution assay. The series is classed as functional. An outline of the steps:
(§1)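 Analogue at a fixed 60 μM unless otherwise noted, combined with colistin against the Gram-negative strain. Potentiation is read as the fold reduction in colistin MIC relative to colistin alone. A. baumannii 3941/4106 and K. pneumoniae C3/B9 are primary clinical isolates with genomically encoded colistin resistance.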

Series [9] relates to Escherichia coli. The experiment in a line: Antibacterial activity against Escherichia coli ATCC 25922 expressing mcr1 gene after 16 hrs by broth microdilution assay. The series is classed as organism-based. Particulars: in vitro.
The test system of series [10] is Escherichia coli. The experiment in a line: Antibacterial activity against Escherichia coli ATCC 25922 after 16 hrs by broth microdilution assay. The series is classed as organism-based.
Series [11] deals with Acinetobacter baumannii. The experiment in a line: Antibacterial activity against Acinetobacter baumannii ATCC 17978 expressing mcr1 gene after 16 hrs by broth microdilution assay. The series is classed as organism-based. The note with it: in vitro.
Series [12] deals with Acinetobacter baumannii. The series is described as follows: Antibacterial activity against Acinetobacter baumannii ATCC 17978 after 16 hrs by broth microdilution assay. The series is classed as organism-based.
In series [13] the test system is Acinetobacter baumannii. The experiment in a line: Antibacterial activity against Acinetobacter baumannii isolate 3941 after 16 hrs by broth microdilution assay. The format is organism-based.
For series [14], the system named is Acinetobacter baumannii. The series is described as follows: Antibacterial activity against Acinetobacter baumannii isolate 4106 after 16 hrs by broth microdilution assay. The format is organism-based.
For series [15], the system named is Acinetobacter baumannii. The experiment in a line: Antibacterial activity against Acinetobacter baumannii ATCC 19606 after 16 hrs by broth microdilution assay. The series is classed as organism-based, ATCC 19606 = CIP 70.34 = JCM 6841. The note with it: for MIC: […].
In series [16] the test system is Acinetobacter baumannii. The series is described as follows: Antibacterial activity against Acinetobacter baumannii isolate 5075 after 16 hrs by broth microdilution assay. The format is organism-based.
Series [17] relates to Klebsiella pneumoniae. The experiment in a line: Antibacterial activity against Klebsiella pneumoniae ATCC 2146 expressing NDM1 gene after 16 hrs by broth microdilution assay. The format is organism-based. The note with it: for MIC: […]; for Activity: in vitro.
Series [18] concerns Acinetobacter baumannii. The series is described as follows: Potentiation of colistin-induced antimicrobial activity against Acinetobacter baumannii isolate 3941 after 16 hrs by broth microdilution assay. The series is classed as functional, organism-based. An outline of the steps: as §1
The subject of series [19] is Klebsiella pneumoniae. The series is described as follows: Potentiation of colistin-induced antimicrobial activity against Klebsiella pneumoniae isolate C3 assessed as fold reduction in colistin MIC after 16 hrs by broth microdilution assay. The series is classed as functional. An outline of the steps:
as §1

Series [20] deals with Acinetobacter baumannii. The series is described as follows: Potentiation of colistin-induced antimicrobial activity against Acinetobacter baumannii isolate 4106 after 16 hrs in presence of 0.01% triton X-100 by broth microdilution assay. The format is functional, organism-based.
The test system of series [21] is Acinetobacter baumannii. The series is described as follows: Potentiation of colistin-induced antimicrobial activity against Acinetobacter baumannii ATCC 19606 assessed as fold reduction in colistin MIC after 16 hrs by broth microdilution assay. The series is classed as functional, ATCC 19606 = CIP 70.34 = JCM 6841. An outline of the steps: as §1
Series [22] has as its system Klebsiella pneumoniae. The experiment in a line: Potentiation of colistin-induced antimicrobial activity against Klebsiella pneumoniae isolate B9 after 16 hrs in presence of 0.01% triton X-100 by broth microdilution assay. The series is classed as functional, organism-based.
Series [23] concerns Klebsiella pneumoniae. The experiment in a line: Antibacterial activity against Klebsiella pneumoniae isolate C3 after 16 hrs by broth microdilution assay. Particulars: for MIC: […].
For series [24], the system named is Klebsiella pneumoniae. The series is described as follows: Antibacterial activity against Klebsiella pneumoniae isolate B9 after 16 hrs by broth microdilution assay. Particulars: in vivo.
Series [25] has as its system Escherichia coli. The experiment in a line: Potentiation of colistin-induced antimicrobial activity against Escherichia coli ATCC 25922 expressing mcr1 gene assessed as fold reduction in colistin MIC after 16 hrs by broth microdilution assay. The series is classed as functional. In short, it runs like this:
as §1

Series [26] has as its system Escherichia coli. The series is described as follows: Potentiation of colistin-induced antimicrobial activity against Escherichia coli ATCC 25922 assessed as fold reduction in colistin MIC after 16 hrs by broth microdilution assay. The series is classed as functional. An outline of the steps:
as §1

For series [27], the system named is Acinetobacter baumannii. The experiment in a line: Potentiation of colistin-induced antimicrobial activity against Acinetobacter baumannii ATCC 17978 expressing mcr1 gene assessed as fold reduction in colistin MIC after 16 hrs by broth microdilution assay. The format is functional. An outline of the steps:
as §1

Series [28] has as its system Acinetobacter baumannii. The experiment in a line: Potentiation of colistin-induced antimicrobial activity against Acinetobacter baumannii isolate 4106 assessed as fold reduction in colistin MIC after 16 hrs by broth microdilution assay. The series is classed as functional. An outline of the steps: as §1
For series [29], the system named is Klebsiella pneumoniae. The experiment in a line: Potentiation of colistin-induced antimicrobial activity against Klebsiella pneumoniae isolate B9 assessed as fold reduction in colistin MIC after 16 hrs by broth microdilution assay. The format is functional. An outline of the steps:
as §1

Series [30] deals with Acinetobacter baumannii. The series is described as follows: Potentiation of colistin-induced antimicrobial activity against Acinetobacter baumannii isolate 5075 assessed as fold reduction in colistin MIC after 16 hrs by broth microdilution assay. The format is functional. An outline of the steps: as §1
For series [31], the system named is Klebsiella pneumoniae. The experiment in a line: Potentiation of colistin-induced antimicrobial activity against Klebsiella pneumoniae ATCC 2146 expressing NDM1 gene assessed as fold reduction in colistin MIC after 16 hrs by broth microdilution assay. The series is classed as functional. An outline of the steps: as §1
Series [32] relates to Klebsiella pneumoniae. The series is described as follows: Potentiation of colistin-induced antimicrobial activity against Klebsiella pneumoniae isolate B9 after 16 hrs by broth microdilution assay. The series is classed as functional, organism-based. An outline of the steps:
as §1

Series [33] deals with Staphylococcus aureus. The experiment in a line: Effect on planktonic growth of methicillin-resistant Staphylococcus aureus ATCC 43300 at 60 uM after 16 hrs by broth microdilution assay. The series is classed as organism-based.
The subject of series [34] is Staphylococcus aureus. The series is described as follows: Antibiofilm activity against methicillin-resistant Staphylococcus aureus ATCC 43300 at < 60 uM after 16 hrs by broth microdilution assay. The series is classed as functional, organism-based.

Calls of active or inactive are those of the source. The calls are words filed in the database; no cut-off is given here.

As usually defined, the IC50 is the midpoint of a concentration-inhibition curve. A higher IC50 goes with weaker potency in that assay. Usually EC50 stands for the concentration giving half of the maximal effect. On to `Brc1ccc2[nH]cc(-c3ccnc(NCc4ccccc4)n3)c2c1.Cl`, for which the MIC against Staphylococcus aureus [1] is 6.25 µM; against Enterococcus faecium, 25 µM; in the series on Staphylococcus aureus [3], 6.25 µM; against Staphylococcus aureus [4], 6.25 µM; in the series with Escherichia coli [9], over 200 µM; with Escherichia coli [10], over 200 µM. In addition, the MIC with Acinetobacter baumannii [11], in the series with Acinetobacter baumannii [12], against Acinetobacter baumannii [13], in the series with Acinetobacter baumannii [14], with Acinetobacter baumannii [15] and in the series on Acinetobacter baumannii [16] was over 200 µM in each case. Further, the MIC in the series with Klebsiella pneumoniae [17], against Klebsiella pneumoniae [23] and in the series on Klebsiella pneumoniae [24] was over 200 µM each time. Further, inhibition with Staphylococcus aureus [2] was half-maximal at 9.62 µM (IC50). In addition, the EC50 with Staphylococcus aureus [5] and in the series on Staphylococcus aureus [7] was over 80 µM throughout. In addition, in the series on Staphylococcus aureus [6], the Activity was 26.2%. Moreover, the “fold change (FC)” value with Acinetobacter baumannii [8] came to 16; in the series on Klebsiella pneumoniae [19] it was 512; with Acinetobacter baumannii [21], 16. Moreover, in the series with Acinetobacter baumannii [18], the result was Active. In addition, the result in the series with Acinetobacter baumannii [20] and in the series on Klebsiella pneumoniae [22] was inactive.
Turning to `CCNc1nccc(-c2c[nH]c3ccc(Br)cc23)n1.Cl`, the MIC in the series on Staphylococcus aureus [1] was 50 µM; with Escherichia coli [9] it was over 200 µM; in the series with Escherichia coli [10] it was over 200 µM; against Acinetobacter baumannii [11] it was over 200 µM; in the series on Acinetobacter baumannii [12], over 200 µM; against Acinetobacter baumannii [13], over 200 µM. The MIC in the series with Acinetobacter baumannii [14], against Acinetobacter baumannii [15], against Acinetobacter baumannii [16], with Klebsiella pneumoniae [17], in the series on Klebsiella pneumoniae [23] and in the series on Klebsiella pneumoniae [24] was over 200 µM in each case. Also, the IC50 in the series on Staphylococcus aureus [2] is 24.6 µM. Besides, the 50% effective concentration (EC50) in the series with Staphylococcus aureus [5] was found to be 75.8 µM; with Staphylococcus aureus [7], 66.5 µM. Further, the “fold change (FC)” value is reported as 16 in the series with Escherichia coli [25]; 8 in the series on Escherichia coli [26]; 128 with Acinetobacter baumannii [27]; 16 in the series with Acinetobacter baumannii [8]; 512 in the series on Acinetobacter baumannii [28]; 512 in the series on Klebsiella pneumoniae [29]. The “fold change (FC)” value came out at 16 in the series on Acinetobacter baumannii [30], 16 with Klebsiella pneumoniae [31], 512 in the series on Klebsiella pneumoniae [19] and 16 in the series with Acinetobacter baumannii [21]. Besides, the outcome in the series on Acinetobacter baumannii [18] and in the series with Klebsiella pneumoniae [32] was Active. Further, the outcome in the series on Acinetobacter baumannii [20] and in the series on Klebsiella pneumoniae [22] was inactive.
`Cl.Nc1nc(-c2c[nH]c3ccc(Br)cc23)c[nH]1`: in the series on Staphylococcus aureus [1], the MIC amounted to 25 µM. Moreover, the EC50 with Staphylococcus aureus [5] was 102 µM; with Staphylococcus aureus [7] it was over 100 µM. Besides, the Activity entry with Staphylococcus aureus [33], in the series with Acinetobacter baumannii [12], with Acinetobacter baumannii [13], in the series on Acinetobacter baumannii [14], in the series on Acinetobacter baumannii [15] and with Acinetobacter baumannii [16] was “Toxic” in each case. In addition, the Activity result with Klebsiella pneumoniae [17], in the series on Klebsiella pneumoniae [23] and with Klebsiella pneumoniae [24] was “Toxic” in each case. In addition, the result in the series on Staphylococcus aureus [34] was inactive.
Regarding `Cl.Nc1nc(-c2c[nH]c3cc(Br)ccc23)c[nH]1`, in the series with Staphylococcus aureus [1], the MIC came out at 25 µM. In addition, the EC50 was 101 µM in the series on Staphylococcus aureus [5] and over 100 µM with Staphylococcus aureus [7]. Further, the Activity entry with Staphylococcus aureus [33], in the series with Acinetobacter baumannii [12], with Acinetobacter baumannii [13], with Acinetobacter baumannii [14], in the series on Acinetobacter baumannii [15] and with Acinetobacter baumannii [16] was “Toxic” throughout. Moreover, the Activity result in the series with Klebsiella pneumoniae [17], in the series with Klebsiella pneumoniae [23] and in the series on Klebsiella pneumoniae [24] was “Toxic” throughout. Also, the outcome with Staphylococcus aureus [34] was inactive.
